What is called IC50 is the point on the concentration scale where inhibition reaches its midpoint. The term EC50 denotes the concentration that produces a half-maximal response.

Results on twelve molecules are retold here after ChEMBL document CHEMBL1150874, “Antiviral phenylpropanoid glycosides from the medicinal plant Markhamia lutea” (J Nat Prod, 1998).

Test [1] can be described thus: Cytotoxicity against VZV 3CV-1 infected human Hep2 cells after 3 days. It counts as cell-based. Conditions: HEp-2, 72 h.
Test [2] in a line: Selectivity index, ratio of EC50 for mCMV RM461 by cytopathic effect over IC50 for human Hep2 cells. It counts as functional, HEp-2. (In general: Cytopathic effects are the visible damage that an infection or toxin causes in cultured cells.)
In test [3] the test system is Murine cytomegalovirus. The test is described as follows: Antiviral activity against mCMV RM461 infected in human Hep2 cells assessed as virus-induced cytopathic effect after 3 days. Conditions: HEp-2, 72 h.
The nature of test [4]: Cytotoxicity against mCMV RM-461 infected human Hep2 cells after 3 days. It counts as cell-based. Conditions: HEp-2, 72 h.
Test [5] deals with Human alphaherpesvirus 3. Kind of test: Antiviral activity against VZV 3CV-1 infected in human Hep2 cells after 3 days by plaque neutralization assay. It counts as functional, organism-based. Conditions: Human alphaherpesvirus 3, HEp-2, 72 h.
Test [6] concerns Human alphaherpesvirus 1. Kind of test: Antiviral activity against HSV1 infected in human Hep2 cells assessed as virus-induced cytopathic effect after 3 days. It counts as functional, organism-based. To be noted: Human alphaherpesvirus 1, HEp-2, 72 h.
The subject of test [7] is Human alphaherpesvirus 2. Kind of test: Antiviral activity against HSV2 infected in human Hep2 cells assessed as virus-induced cytopathic effect after 3 days. It counts as functional, organism-based. To be noted: Human alphaherpesvirus 2, HEp-2, 72 h.
Test [8] can be described thus: Selectivity index, ratio of EC50 for HSV1 by cytopathic effect over IC50 for human Hep2 cells. It counts as functional, HEp-2.
Test [9] is described as follows: Selectivity index, ratio of EC50 for HSV2 by cytopathic effect over IC50 for human Hep2 cells. It counts as functional, HEp-2.
A short description of test [10]: Cytotoxicity against HSV2 infected human Hep2 cells after 3 days. To be noted: HEp-2, 72 h. It counts as cell-based.
Test [11] can be described thus: Cytotoxicity against HSV1 infected human Hep2 cells after 3 days. It counts as cell-based. Conditions: HEp-2, 72 h.
In test [12] the test system is Respiratory syncytial virus. The test is described as follows: Antiviral activity against RSV long infected in human Hep2 cells assessed as virus-induced cytopathic effect after 3 days. It counts as functional, organism-based. To be noted: HEp-2, 72 h.
Test [13] in a line: Selectivity index, ratio of EC50 for RSV long by cytopathic effect over IC50 for human Hep2 cells. It counts as functional, HEp-2.
A short description of test [14]: Cytotoxicity against RSV long infected human Hep2 cells after 3 days. It counts as cell-based. To be noted: HEp-2, 72 h.
Test [15] is described as follows: Selectivity index, […] for human Hep2 cells administered 3 hrs after infection. It counts as functional, HEp-2. Summed up: (§1)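 RSV (Long, CPE) in Hep-2 cells, seeded the day before at 10 000 cells/well in high-glucose DMEM with 2% or 10% heat-inactivated FBS. Virus (3000 PFU) or medium alone was adsorbed for 3 h at 37 °C, then 3-fold dilutions were added (eight concentrations, 830-0.38 or […] final). Incubation was 3 days at 37 °C, then neutral red stain. EC50 and IC50 were in µg/mL; SI = IC50/EC50.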

For test [16], the system named is Respiratory syncytial virus. Kind of test: Antiviral activity against RSV infected in human Hep2 cells assessed as virus-induced cytopathic effect administered 3 hrs postinfection. It counts as functional, organism-based. Conditions: HEp-2, 3 h. The method in brief: as §1
Test [17] is described as follows: Cytotoxicity against human Hep2 cells administered 3 hrs postinfection. It counts as cell-based. To be noted: HEp-2, 3 h. The method in brief: as §1
The subject of test [18] is Respiratory syncytial virus. The test is described as follows: Antiviral activity against RSV A-2 infected in human Hep2 cells after 3 days by plaque neutralization assay. Conditions: HEp-2, 72 h. It counts as functional, organism-based.
The nature of test [19]: Selectivity index, […] for human Hep2 cells. It counts as functional, HEp-2.
A short description of test [20]: Cytotoxicity against RSV A-2 infected human Hep2 cells after 3 days. To be noted: HEp-2, 72 h. It counts as cell-based.

Values after ≈ are worked out from the molar mass of the structure shown. Bounds are passed on as bounds.

For the molecule `Nc1nc2c(ncn2COC(CO)CO)c(=O)[nH]1` [GANCICLOVIR], the IC50 in test [1] is 840 µg/mL (≈ 3290 µM); in [4], above 100 µg/mL. In addition, in test [2], the “Ratio IC50/EC50” value is given as above 20. For the same molecule, the EC50 in [3] came to 5 µg/mL (≈ 19.6 µM); in test [5] it was 26.7 µg/mL (≈ 105 µM).
Turning to `Nc1nc2c(ncn2COCCO)c(=O)[nH]1` [ACYCLOVIR], the figures for the 50% effective concentration (EC50) in test [6] and in test [7] were 0.26 µg/mL (≈ 1.15 µM) and 2.3 µg/mL (≈ 10.2 µM), respectively. The “Ratio IC50/EC50” value was above 250 in test [8] and above 4.3 in [9]. Also, the IC50 in [10] is above 10 µg/mL; in test [11], above 67 µg/mL.
Regarding `CC(=O)Oc1ccc(/C=C/C(=O)OC[C@H]2O[C@@H](OCCc3ccc(OC(C)=O)c(OC(C)=O)c3)[C@H](OC(C)=O)[C@@H](O[C@@H]3O[C@@H](C)[C@H](OC(C)=O)[C@@H](OC(C)=O)[C@H]3OC(C)=O)[C@@H]2OC(C)=O)cc1OC(C)=O` [ISOVERBASCOSIDE NOAACETATE], the EC50 in [12] was 3.4 µg/mL (≈ 3.39 µM). In test [13], the “Ratio IC50/EC50” value turned out to be 3.3. For the same molecule, in test [14] (read-out: IC50), the IC50 was found to be 11.2 µg/mL (≈ 11.2 µM).
With `C[C@@H]1O[C@@H](O[C@@H]2[C@@H](O)[C@H](OCCc3ccc(O)c(O)c3)O[C@H](COC(=O)/C=C/c3ccc(O)c(O)c3)[C@H]2O)[C@H](O)[C@H](O)[C@H]1O` [ISOACTEOSIDE], the EC50 in test [12] is 0.62 µg/mL (≈ 0.993 µM); in [16], 0.17 µg/mL (≈ 0.272 µM); in [18], 1.1 µg/mL (≈ 1.76 µM). For the same molecule, the “Ratio IC50/EC50” value in test [15] came to 735; in [13] it was 84. For the same molecule, the IC50 worked out at 75 µg/mL (≈ 120 µM) in test [1]; 125 µg/mL (≈ 200 µM) in test [17]; 89 µg/mL (≈ 142 µM) in [4]; 51.4 µg/mL (≈ 82.3 µM) in [14] (read-out: IC50); 27 µg/mL (≈ 43.2 µM) in test [10]; 30 µg/mL (≈ 48 µM) in [11].
On to `C[C@@H]1O[C@@H](O[C@H]2[C@H](O)[C@@H](COC(=O)/C=C/c3ccc(O)c(O)c3)O[C@@H](OCCc3ccc(O)c(O)c3)[C@@H]2O[C@@H]2OC[C@](O)(CO)[C@@H]2O)[C@H](O)[C@H](O)[C@H]1O` [LUTEOSIDE B], for which the concentration for a half-maximal effect (EC50) in test [12] worked out at 3.4 µg/mL (≈ 4.49 µM); in [16] it was 0.23 µg/mL (≈ 0.304 µM). The “Ratio IC50/EC50” value in test [15] was 780; in [13] it was above 19. Moreover, the concentration for half-maximal inhibition (IC50) in [17] is 180 µg/mL (≈ 238 µM); in test [14] (read-out: IC50) it was above 67 µg/mL; in test [10], 90 µg/mL (≈ 119 µM); in [11], 93 µg/mL (≈ 123 µM).
Turning to `CC(=O)OC[C@H]1O[C@@H](OCCc2ccc(O)c(O)c2)[C@H](O[C@@H]2OC[C@](O)(CO)[C@@H]2O)[C@@H](O[C@@H]2O[C@@H](C)[C@H](O)[C@@H](O)[C@H]2O)[C@@H]1OC(=O)/C=C/c1ccc(O)c(O)c1` [LUTEOSIDE A], the EC50 in [12] worked out at 0.87 µg/mL (≈ 1.09 µM); in test [16], 11 µg/mL (≈ 13.8 µM). For the same molecule, the “Ratio IC50/EC50” value in test [15] is on record as 16; in [13], 89. Further, the values for the concentration for half-maximal inhibition (IC50) in [17] and in test [14] (read-out: IC50) were 180 µg/mL (≈ 225 µM) and 77 µg/mL (≈ 96.4 µM), respectively.
Take `CC(=O)OC[C@H]1O[C@@H](OCCc2ccc(O)c(O)c2)[C@H](OC(C)=O)[C@@H](O[C@@H]2O[C@@H](C)[C@H](OC(C)=O)[C@@H](OC(C)=O)[C@H]2OC(C)=O)[C@@H]1OC(=O)/C=C/c1ccc(O)c(O)c1`: in test [12], the EC50 turned out to be 5.87 µg/mL (≈ 7.03 µM). Besides, the “Ratio IC50/EC50” value in test [13] is 4.4. Moreover, in test [14] (read-out: IC50), the IC50 was 26.2 µg/mL (≈ 31.4 µM).
As to `CC(=O)OC[C@H]1O[C@@H](OCCc2ccc(OC(C)=O)c(OC(C)=O)c2)[C@H](OC(C)=O)[C@@H](O[C@@H]2O[C@@H](C)[C@H](OC(C)=O)[C@@H](OC(C)=O)[C@H]2OC(C)=O)[C@@H]1OC(=O)/C=C/c1ccc(OC(C)=O)c(OC(C)=O)c1` [VERBASCOSIDE NONAACETATE], the half-inhibitory concentration (IC50) in test [14] (read-out: IC50) worked out at 33.7 µg/mL (≈ 33.6 µM).
On to `COc1cc(/C=C/C(=O)OC[C@H]2O[C@@H](OCCc3ccc(O)c(O)c3)[C@H](O[C@@H]3OC[C@](O)(CO)[C@@H]3O)[C@@H](O[C@@H]3O[C@@H](C)[C@H](O)[C@@H](O)[C@H]3O)[C@@H]2O)ccc1O` [LUTEOSIDE C], for which the values for the EC50 in test [12] and in test [16] were 15.5 µg/mL (≈ 20.1 µM) and 12 µg/mL (≈ 15.6 µM), respectively. For the same molecule, the entries for the “Ratio IC50/EC50” value in [15] and in [13] were above 28 and 12, respectively. Also, the IC50 in test [17] is above 330 µg/mL; in [14] (read-out: IC50), 189 µg/mL (≈ 245 µM).
For the molecule `NC(=O)c1ncn([C@@H]2O[C@H](CO)[C@@H](O)[C@H]2O)n1` [RIBAVIRIN], the “Ratio IC50/EC50” value in test [19] is recorded as 11; in test [15], 10.8; in test [13], 19. Further, the EC50 turned out to be 1.8 µg/mL (≈ 7.37 µM) in [12], 2.3 µg/mL (≈ 9.42 µM) in [16] and 2.2 µg/mL (≈ 9.01 µM) in test [18]. The figures for the IC50 in test [20], in test [17] and in [14] (read-out: IC50) were 25 µg/mL (≈ 102 µM), 25 µg/mL (≈ 102 µM) and 35 µg/mL (≈ 143 µM), respectively.
Regarding `C[C@@H]1O[C@@H](O[C@@H]2[C@@H](O)[C@H](OCCc3ccc(O)c(O)c3)O[C@H](CO)[C@H]2OC(=O)/C=C/c2ccc(O)c(O)c2)[C@H](O)[C@H](O)[C@H]1O` [ACETOSIDE], the EC50 in test [12] came out at 0.8 µg/mL (≈ 1.28 µM); in test [16] it was 0.26 µg/mL (≈ 0.416 µM); in [18], 9.7 µg/mL (≈ 15.5 µM). Besides, the “Ratio IC50/EC50” value in test [15] came to 415; in test [13], 85. For the same molecule, the 50% inhibitory concentration (IC50) was 108 µg/mL (≈ 173 µM) in [17], 44 µg/mL (≈ 70.4 µM) in test [4], 76.9 µg/mL (≈ 123 µM) in test [14] and 71 µg/mL (≈ 114 µM) in [10].
Turning to `CC(=O)O[C@@H]1[C@@H](OC(C)=O)[C@H](C)O[C@@H](O[C@@H]2[C@@H](OC(C)=O)[C@H](OCCc3ccc(O)c(O)c3)O[C@H](COC(=O)/C=C/c3ccc(O)c(O)c3)[C@H]2OC(C)=O)[C@@H]1OC(C)=O`, the EC50 in test [12] amounted to 1.93 µg/mL (≈ 2.31 µM). In [13], the “Ratio IC50/EC50” value is 8.2. Moreover, the IC50 in [14] (read-out: IC50) is 15.9 µg/mL (≈ 19 µM).
